Here are results for eight compounds from ChEMBL document CHEMBL1138247 (J Med Chem, 2007).

SMILES strings stand for the structures. pIC50: −log10 of the molar value.

The nature of data set [1]: Partition coefficient, log P of the compound. It is filed as physicochemical. The following applies: octanol/water. Put shortly:
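logP extrapolated from reverse-phase HPLC retention time converted to capacity factor k, against a standard calibration curve built from compounds of known logP.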

For a further data set, the target named is Integrin alpha-4/beta-1 (Homo sapiens, UniProt P05556+P13612). The experiment in a line: Inhibition of integrin alpha4beta1 receptor-mediated human Molt-4 cell adhesion to CS1 peptide. It is filed as cell-based.
Integrin alpha-4/beta-1, sequence (P05556 whole entry): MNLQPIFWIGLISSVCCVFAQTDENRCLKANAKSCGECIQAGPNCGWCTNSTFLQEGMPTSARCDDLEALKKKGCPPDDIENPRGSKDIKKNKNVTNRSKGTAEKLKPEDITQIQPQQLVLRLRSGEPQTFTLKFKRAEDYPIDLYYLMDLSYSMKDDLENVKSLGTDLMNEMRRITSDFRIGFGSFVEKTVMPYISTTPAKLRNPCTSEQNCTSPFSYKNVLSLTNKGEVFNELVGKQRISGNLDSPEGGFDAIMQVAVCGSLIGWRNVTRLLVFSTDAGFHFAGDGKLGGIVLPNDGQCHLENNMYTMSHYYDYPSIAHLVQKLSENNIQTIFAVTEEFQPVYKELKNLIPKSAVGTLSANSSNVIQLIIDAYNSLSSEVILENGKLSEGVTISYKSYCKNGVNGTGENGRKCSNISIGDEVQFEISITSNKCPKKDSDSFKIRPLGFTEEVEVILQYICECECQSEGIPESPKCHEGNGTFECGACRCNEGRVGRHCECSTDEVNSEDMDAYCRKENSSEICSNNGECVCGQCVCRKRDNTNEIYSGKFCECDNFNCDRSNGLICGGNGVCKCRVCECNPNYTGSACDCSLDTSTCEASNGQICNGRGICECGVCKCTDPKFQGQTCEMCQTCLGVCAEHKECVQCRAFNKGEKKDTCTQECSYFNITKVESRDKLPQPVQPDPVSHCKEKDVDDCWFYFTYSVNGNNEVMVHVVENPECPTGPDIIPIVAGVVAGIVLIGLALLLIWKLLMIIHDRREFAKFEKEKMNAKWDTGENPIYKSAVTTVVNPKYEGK
Integrin alpha-4/beta-1, sequence (P13612 whole entry): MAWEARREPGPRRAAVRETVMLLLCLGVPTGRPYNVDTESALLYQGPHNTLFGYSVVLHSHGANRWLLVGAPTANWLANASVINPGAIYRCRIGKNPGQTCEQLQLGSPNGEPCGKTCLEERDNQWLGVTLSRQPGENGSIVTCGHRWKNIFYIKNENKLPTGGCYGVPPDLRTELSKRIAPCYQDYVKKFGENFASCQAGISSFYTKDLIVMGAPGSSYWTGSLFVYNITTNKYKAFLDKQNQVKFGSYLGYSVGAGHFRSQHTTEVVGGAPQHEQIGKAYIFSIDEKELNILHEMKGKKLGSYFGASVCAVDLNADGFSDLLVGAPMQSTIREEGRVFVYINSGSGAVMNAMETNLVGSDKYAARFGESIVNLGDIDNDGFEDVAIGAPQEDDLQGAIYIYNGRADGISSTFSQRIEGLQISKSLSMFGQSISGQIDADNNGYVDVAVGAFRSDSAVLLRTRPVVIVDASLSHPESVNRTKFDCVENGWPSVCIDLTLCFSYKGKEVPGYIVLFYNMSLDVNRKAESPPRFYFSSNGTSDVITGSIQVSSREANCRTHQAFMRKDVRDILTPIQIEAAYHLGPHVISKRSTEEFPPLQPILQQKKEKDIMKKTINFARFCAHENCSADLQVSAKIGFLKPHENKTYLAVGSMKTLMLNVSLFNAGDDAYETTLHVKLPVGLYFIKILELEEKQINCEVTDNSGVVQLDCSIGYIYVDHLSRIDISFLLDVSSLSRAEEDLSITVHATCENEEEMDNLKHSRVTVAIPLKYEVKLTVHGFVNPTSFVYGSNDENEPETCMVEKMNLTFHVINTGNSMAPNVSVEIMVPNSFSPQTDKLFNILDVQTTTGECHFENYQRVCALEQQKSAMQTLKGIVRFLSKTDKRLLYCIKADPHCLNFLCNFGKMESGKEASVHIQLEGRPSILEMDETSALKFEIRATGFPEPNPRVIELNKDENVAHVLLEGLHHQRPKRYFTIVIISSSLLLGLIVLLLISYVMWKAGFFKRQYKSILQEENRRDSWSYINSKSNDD

Regarding `NC(=O)C1(NC(=O)[C@@H](CCCC(=O)O)NC(=O)[C@@H](CCCCNC(=O)/C=C/c2cccnc2)NC(=O)c2ccc(Nc3nc4ccccc4[nH]3)cc2)CCCCC1`, in data set [1], the logP is 1.83. At Integrin alpha-4/beta-1, this compound had a pIC50 of 6.38.
For `NC(=O)C1(NC(=O)[C@@H](CCCC(=O)O)NC(=O)[C@@H](CCCCNC(=O)/C=C/c2cccnc2)NC(=O)c2cccc(Nc3nc4ccccc4[nH]3)c2)CCCCC1` the same measures were 2.12 and 6.73.
Taken in the same sequence, the figures for `Cc1cccc2[nH]c(Nc3ccc(CC(=O)N[C@H](CCCCNC(=O)/C=C/c4cccnc4)C(=O)N[C@H](CCCC(=O)O)C(=O)NC4(C(N)=O)CCCCC4)cc3)nc12` were 2.58 and 7.56.
For `NC(=O)C1(NC(=O)[C@@H](CCCC(=O)O)NC(=O)[C@@H](CCCCNC(=O)/C=C/c2cccnc2)NC(=O)Cc2ccc(Nc3nc4cc(Br)ccc4[nH]3)cc2)CCCCC1` the same measures were 1.96 and 6.47.
`NC(=O)C1(NC(=O)[C@@H](CCCC(=O)O)NC(=O)[C@@H](CCCCNC(=O)/C=C/c2cccnc2)NC(=O)Cc2ccc(Nc3nc4ccccc4[nH]3)cc2)CCCCC1`: the logP in data set [1] is 2.23. Besides, the pIC50 at Integrin alpha-4/beta-1 was 9.52.
For `NC(=O)C1(NC(=O)[C@@H](CCCC(=O)O)NC(=O)[C@@H](CCCCNC(=O)/C=C/c2cccnc2)NC(=O)CCc2ccc(Nc3nc4ccccc4[nH]3)cc2)CCCCC1` the same measures were 2.8 and 6.46.
In turn, `Cc1cccc2[nH]c(Nc3ccc(C(=O)N[C@H](CCCCNC(=O)/C=C/c4cccnc4)C(=O)N[C@H](CCCC(=O)O)C(=O)NC4(C(N)=O)CCCCC4)cc3)nc12` returned a logP in data set [1] of 1.86. The compound further had a pIC50 on Integrin alpha-4/beta-1 of 6.18.
With `CC(C(=O)N[C@H](CCCCNC(=O)/C=C/c1cccnc1)C(=O)N[C@H](CCCC(=O)O)C(=O)NC1(C(N)=O)CCCCC1)c1ccc(Nc2nc3ccccc3[nH]2)cc1` (stereo partly specified), the logP in data set [1] came to 2.63. At Integrin alpha-4/beta-1, this compound gave a pIC50 of 6.35.

Broadly, the logP is the decadic logarithm of the partition coefficient of the neutral form, usually between octanol and water. Low readings indicate lower lipophilicity, high ones higher lipophilicity. In general, pIC50 refers to −log10 of the IC50, conventionally taken in molar units. Low readings indicate a high IC50, high ones a low IC50.
